# Active and inactive are the calls of the source. No cut-off for these calls is given here.
# How the values were obtained:
# [1] = Antioxidant activity assessed as protection against […]-induced pBR322 DNA strand breakage at 20 uM after 1 hr using ethidium bromide staining by agarose gel electrophoresis analysis; type: functional
# Method in brief: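 Supercoiled plasmid pBR322 DNA (100 ng/25 µl) incubated with 10 mM AAPH plus 20 µM test compound in 10 mM PBS, pH 7.4, 37 °C, 1 h; strand breakage (supercoiled vs open circular/linear forms) read by agarose gel electrophoresis. Controls: DNA alone (native) and DNA with AAPH.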
# HL-60 [2] = test: Antiproliferative activity against human HL60 cells after 48 hrs by MTT assay; type: functional, cell-based; settings: HL-60, 48 h
# Method in brief: (§1)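 MTT proliferation assay in HL-60 and A549 cells; IC50 taken as concentration giving 50% inhibition of cell proliferation, reported as mean ± SD of three determinations.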
# A549 [3] = test: Antiproliferative activity against human A549 cells after 72 hrs by MTT assay; type: functional, cell-based; settings: A549, 72 h; method in brief: as §1
# HL-60 [4] = test: Antiproliferative activity against human HL60 cells after 48 hrs by MTT assay relative to resveratrol; type: functional
# A549 [5] = test: Induction of apoptosis in human A549 cells assessed as condensed chromatin after 24 hrs by Hoechst-33258/propodium iodide staining based fluorescence microscopy; type: functional, cell-based
# Method in brief: (§2)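 A549 cells treated with culture medium or 5, 10 and 15 µM compound for 24 h, then nuclear-stained with Hoechst 33258/propidium iodide and viewed by fluorescence microscopy (200×). Living cells scored as smooth blue nuclei; early apoptotic cells as blue with bright specks of condensed chromatin. Representative of three separate experiments.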
# A549 [6] = test: Cell cycle arrest in human A549 cells assessed as accumulation at G2/M phase at 10 uM after 24 hrs using propidium iodide staining by flow cytometric analysis (reference value: 8.16 %); type: functional
# A549 [7] = test: Antiproliferative activity against human A549 cells after 72 hrs by MTT assay relative to resveratrol; type: functional
# A549 [8] = test: Cell cycle arrest in human A549 cells assessed as accumulation at G2/M phase at 30 uM after 24 hrs using propidium iodide staining by flow cytometric analysis (reference value: 8.16 %); type: functional
# A549 [9] = test: Cell cycle arrest in human A549 cells assessed as accumulation at S phase at 20 uM after 24 hrs using propidium iodide staining by flow cytometric analysis (reference value: 21.16 %); type: functional
# A549 [10] = test: Cell cycle arrest in human A549 cells assessed as accumulation at G0/G1 phase at 40 uM after 24 hrs using propidium iodide staining by flow cytometric analysis (reference value: 70.68 %); type: functional
# A549 [11] = test: Cell cycle arrest in human A549 cells assessed as accumulation at S phase at 30 uM after 24 hrs using propidium iodide staining by flow cytometric analysis (reference value: 21.16 %); type: functional
# A549 [12] = test: Cell cycle arrest in human A549 cells assessed as accumulation at G2/M phase at 20 uM after 24 hrs using propidium iodide staining by flow cytometric analysis (reference value: 8.16 %); type: functional
# A549 [13] = test: Induction of early apoptosis in human A549 cells assessed as reduction of living cells after 24 hrs by Hoechst-33258/propodium iodide staining based fluorescence microscopy; type: functional, cell-based; method in brief: as §2
# A549 [14] = test: Cell cycle arrest in human A549 cells assessed as accumulation at S phase at 10 uM after 24 hrs using propidium iodide staining by flow cytometric analysis (reference value: 21.16 %); type: functional
# A549 [15] = test: Induction of apoptosis in human A549 cells assessed as changes in cell morphology after 24 hrs by Hoechst-33258/propodium iodide staining based fluorescence microscopy; type: functional; method in brief: as §2
# A549 [16] = test: Cell cycle arrest in human A549 cells assessed as accumulation at S phase at 15 uM after 24 hrs using propidium iodide staining by flow cytometric analysis (reference value: 21.16 %); type: functional
# A549 [17] = test: Cell cycle arrest in human A549 cells assessed as accumulation at G0/G1 phase at 15 uM after 24 hrs using propidium iodide staining by flow cytometric analysis (reference value: 70.68 %); type: functional
# A549 [18] = test: Cell cycle arrest in human A549 cells assessed as accumulation at G0/G1 phase at 20 uM after 24 hrs using propidium iodide staining by flow cytometric analysis (reference value: 70.68 %); type: functional
# A549 [19] = test: Cell cycle arrest in human A549 cells assessed as accumulation at G2/M phase at 15 uM after 24 hrs using propidium iodide staining by flow cytometric analysis (reference value: 8.16 %); type: functional
# A549 [20] = test: Cell cycle arrest in human A549 cells assessed as accumulation at G2/M phase at 40 uM after 24 hrs using propidium iodide staining by flow cytometric analysis (reference value: 8.16 %); type: functional
# A549 [21] = test: Cell cycle arrest in human A549 cells assessed as accumulation at S phase at 40 uM after 24 hrs using propidium iodide staining by flow cytometric analysis (reference value: 21.16 %); type: functional
# A549 [22] = test: Cell cycle arrest in human A549 cells assessed as accumulation at G0/G1 phase at 30 uM after 24 hrs using propidium iodide staining by flow cytometric analysis (reference value: 70.68 %); type: functional
# A549 [23] = test: Cell cycle arrest in human A549 cells assessed as accumulation at G0/G1 phase at 10 uM after 24 hrs using propidium iodide staining by flow cytometric analysis (reference value: 70.68 %); type: functional
Compound,IC50 (HL-60 [2]) [µM],IC50 (A549 [3]) [µM],Activity [1],further results
O=c1oc2cc(O)ccc2cc1-c1ccc(O)cc1,> 200,> 200,Active,–
O=c1oc2ccccc2cc1-c1ccc(O)cc1,> 200,> 200,–,–
COc1cc(-c2cc3ccc(O)cc3oc2=O)ccc1O,91.7,> 200,Active,–
O=c1oc2cc(O)ccc2cc1-c1ccccc1,> 200,> 200,–,–
O=c1oc2cc(O)c(O)cc2cc1-c1ccc(O)c(O)c1,22.1,48.8,Active,–
COc1cc2cc(-c3cc(OC)c(OC)c(OC)c3)c(=O)oc2c(OC)c1O,72.2,> 200,Active,–
O=c1oc2cc(O)ccc2cc1-c1cc(O)cc(O)c1,127,> 200,–,–
O=c1oc2cc(O)ccc2cc1-c1ccc(O)c(O)c1,42.1,85,–,–
Oc1ccc(/C=C/c2cc(O)cc(O)c2)cc1 [RESVERATROL],–,120,–,–

# Stronger by IC50 (A549 [3]), values ahead:
IC50 (HL-60 [2]) [µM],IC50 (A549 [3]) [µM],Compound,Activity [1],further results
25,42.5,O=c1oc2cc(O)c(O)cc2cc1-c1ccc(O)cc1,Active,–
5.2,7.5,COc1cc2cc(-c3ccc(O)cc3)c(=O)oc2cc1O,inactive,fold change (FC) (HL-60 [4]): 7; Activity (A549 [5]): Dose-dependent effect; Activity (A549 [6]): 16.6%; fold change (FC) (A549 [7]): 16; Activity (A549 [8]): 80.95%; Activity (A549 [9]): 18.1%; Activity (A549 [10]): 7.11%; Activity (A549 [11]): 9.43%; Activity (A549 [12]): 70.08%; Activity (A549 [13]): Dose-dependent effect; Activity (A549 [14]): 11.95%; Activity (A549 [15]): Dose-dependent effect; Activity (A549 [16]): 19.86%; Activity (A549 [17]): 34.49%; Activity (A549 [18]): 11.82%; Activity (A549 [19]): 40.65%; Activity (A549 [20]): 84.03%; Activity (A549 [21]): 8.86%; Activity (A549 [22]): 9.62%; Activity (A549 [23]): 71.45%
–,43.4,COc1cc(-c2cc3cc(O)c(O)cc3oc2=O)ccc1O,–,–
25.1,45.8,COc1cc2cc(-c3ccc(O)cc3)c(=O)oc2c(OC)c1O,Active,–
14,27,O=c1oc2cc(O)c(O)cc2cc1-c1ccccc1,Active,–
24.3,21.4,COc1cc(-c2cc3cc(OC)c(O)cc3oc2=O)ccc1O,Active,–

# Reference: ChEMBL document CHEMBL1914408, “Synthesis and biological evaluation of hydroxylated 3-phenylcoumarins as antioxidants and antiproliferative agents” (Bioorg Med Chem Lett, 2011)
